# Hits are enriched below; roughly 9.8% of the tested compounds scored in any of these assays.
# Rad51 HR inh: Rad51 (human) homologous recombination inhibition | inhibition, % at 10 µM | hit rate 0.085% among 200,000 | hRad51 DNA strand exchange, fluorescence dequenching;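 active = inhibition above 40% at the single screening dose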;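 note: 0% = DMSO control wells and 100% = blanks with heterologous ssDNA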
# Target sequence (Q06609 whole entry, looked up): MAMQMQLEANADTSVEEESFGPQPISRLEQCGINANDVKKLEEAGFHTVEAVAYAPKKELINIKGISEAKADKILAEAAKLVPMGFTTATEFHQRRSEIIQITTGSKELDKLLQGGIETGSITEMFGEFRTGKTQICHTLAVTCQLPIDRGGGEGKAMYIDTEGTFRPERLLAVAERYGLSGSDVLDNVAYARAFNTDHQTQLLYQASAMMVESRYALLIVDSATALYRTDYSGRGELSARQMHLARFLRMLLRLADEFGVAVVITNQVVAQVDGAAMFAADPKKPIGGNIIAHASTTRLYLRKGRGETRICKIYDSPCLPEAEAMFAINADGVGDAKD
#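 Read-out basis: percent inhibition relative to plate controls and blanks / Assay system: human Rad51 nucleoprotein filaments preassembled on unlabelled ssDNA / Timing: filaments 15 min 37 °C, then compound 30 min / Control set: per-plate controls and blanks / Technique: fluorescence dequenching at 485/520 nm / Compound: 10 µM final, single point / Also added: Fluorescein- and BHQ1-tagged 47-mer duplex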
# PMI act hi M6P: activators of human phosphomannose isomerase at near-saturating mannose 6-phosphate; P34949; coupled PMI enzyme assay, resazurin fluorescence, 20 min; active compounds read high; 1 = untreated enzyme, 0 = substrate-free blank; activation factor at 20 µM; hit rate 0.34% among 190,000; AID 1216;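 active = activation factor of 2 or more at 20 µM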
#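 Material: human phosphomannose isomerase with PGI, G6PDH, diaphorase coupling enzymes; amount: PMI at 15 ng/mL final; also added: Mannose-6-phosphate 1.0 mM (near-saturating) plus 0.22 mM NADP+; incubation: enzyme reaction with compound 20 min at room temperature; signal: resorufin fluorescence (Ex 544/Em 590 nm) from resazurin via diaphorase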
# PMI activator: increases human mannose-6-phosphate isomerase activity; purified human PMI, coupled resazurin fluorescence, 20 min; active compounds read high; 1 = vehicle control, 0 substrate-free wells; P34949; hit rate 0.005% among 190,000; activation factor at 20 µM;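 active = activation factor of 2 or more at 20 µM, relative to plate controls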
# Lmaj promast: inhibitors of Leishmania major promastigote growth. Leishmania major promastigotes, resazurin fluorescence viability. inhibition, % at 10 µM. hit rate 9% among 200,000. AID 1063; in the data active = inhibition above about 50%;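 note: promastigotes grown with compound for 44 hours at 28 °C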
# m-calpain inh: blocks pig calpain II enzyme activity; inhibition, % at 16 µM; hit rate 0.37% among 220,000; purified calpain II, fluorogenic peptide substrate, 30 min;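 active = inhibition above about 50%, limit read from the data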
# WT yeast gro inh: growth inhibition of WT yeast, mitochondrial fusion screen | AID 1362 | hit rate 2.1% among 190,000 | mitochondrial fusion phenotypic screen, WT strain | inhibition, % at 10 µM; in the data active = inhibition above about 58%; tested in S. cerevisiae
# Active calls of the source: *; · = not tested or not shown.
SMILES,Rad51 HR inh,PMI act hi M6P,PMI activator,Lmaj promast,m-calpain inh,WT yeast gro inh
O=C(NN1C(=O)c2cc(Br)ccc2NC1c1cc(Br)cc(Br)c1O)c1ccncc1 (stereo not drawn),-4,1.1,1.1,-6,-24,17
O=c1[nH]oc2cc(Cl)ccc12,5,·,·,·,-15,·
O=C(O)c1ccccc1OCc1ccccc1Br,-6,1.1,1,-1,-2,1
CCC(C)NC(=O)C(=O)NCc1ccccn1 (stereo not drawn),·,1,1,-1,20,-19
N#CC(C#N)=Cc1ccccc1OCc1ccccc1,7,·,·,·,-16,·
N#Cc1ccc[n+](CC(=O)c2ccc(NC(=O)c3ccccc3)cc2)c1,-36,·,·,·,-16,·
COC(=O)c1cccc(Nc2cc(C)nc(-c3ccccc3O)n2)c1,-2,1,0.9,67*,-112,14
O=[N+]([O-])c1ccc(O)c(/C=N/Nc2ccccc2Cl)c1,13,2.2*,1.7,-10,21,21
COC(=O)C(CO)NC(=O)C(C)NC(=O)CNC(=O)OCc1ccccc1 (stereo not drawn),-1,1.1,1.1,-7,8,-16
CS(=O)(=O)N1CCC(C(=O)N2CCN(c3ccccc3F)CC2)CC1,1,0.9,1,-2,-9,0
Cc1c(Cl)cccc1NC(=S)NC1CC1,0,0.9,0.9,82*,25,-24
COC(=O)c1ccc(NC(=O)C(=O)N2CCN(C(=S)Nc3cccc(OC)c3)CC2)cc1,-4,0.9,0.8,72*,-4,8
S=C(Nc1ccccn1)NC1CCCCC1,6,·,·,·,4,·
CCOC(=O)C1(Cc2cccc(OC)c2)CCN(Cc2cc(OC)ccc2OC)CC1,·,1,0.9,28,14,18
FC(F)Oc1ccc(-c2c[n+]3c(n2-c2ccccc2)CCCCC3)cc1,20,·,·,·,-10,·
Nc1cc(=O)[nH]c(=S)n1-c1ccccc1,9,1,1.1,-6,-10,59*
Cc1c(C(=O)N2CCC(Cc3ccccc3)CC2)cccc1[N+](=O)[O-],-4,·,·,14,7,23
CCNc1ncnc2c1cnn2C,2,1,1,-7,3,-1
O=C(NCCNC1CCC(c2ccccc2)CC1)c1cccs1 (stereo not drawn),·,1,1,94*,10,7
COc1ccc2oc(=Nc3cc(F)ccc3F)c(C(N)=O)cc2c1,-42,1,1,59*,-20,2
CC(C)(C)C(=O)NC(Nc1cccc2cccnc12)C(Cl)(Cl)Cl (stereo not drawn),·,0.4,0.6,55*,-2,-12
CCC(C(=O)NC1CCCCC1)N(Cc1cccs1)C(=O)c1snc(C(N)=O)c1N (stereo not drawn),8,1,1,12,-55,21
NS(=O)(=O)c1cccc(-n2cnnn2)c1,·,·,·,·,10,·
COCc1nnc(NC(=O)c2ccc(S(=O)(=O)N3CCCCCC3)cc2)o1,4,1,1,-6,12,24
O=C(NCc1ccccc1Cl)c1ccccc1CCc1ccccc1,-10,1,1,54*,21,-10
SMILES,Rad51 HR inh,PMI act hi M6P,PMI activator,Lmaj promast,m-calpain inh,WT yeast gro inh
CCN(CCCNC(=O)c1ccc(N2CCCC2=O)cc1)c1cccc(C)c1,-2,0.9,0.9,79*,-1,3
C=CCNc1ncnc2c1[nH]c1ccc(Cl)cc12,-2,1,0.9,100*,-34,34
CCOc1ccc(OCCOCCN2CCc3ccccc3C2)cc1,5,1.1,1,91*,16,-4
COc1ccc(C(=O)ON=C2C=C(C)C(=O)C(C)=C2)cc1,-1,0.6,0.9,100*,5,-6
CC(C)(CN1CCN(Cc2ccccc2)CC1)NS(=O)(=O)c1ccc(Cl)cc1,·,·,·,·,-143,·
COc1ccc(-c2cn3cccnc3n2)cc1NC(=O)c1ccc(Br)o1,2,1,1,99*,-470,5
COc1cccc2cc(C(C)N(CCCN3CCOCC3)C(=S)Nc3cccc(C)c3)oc12 (stereo not drawn),13,0.9,0.9,18,15,18
Cc1ccc(-c2cccc(CN3CCN(C4CCN(C(C)C)CC4)C(CCO)C3)c2)o1 (stereo not drawn),-9,1,0.9,52*,20,7
NC(=O)c1c(NC(=O)CCCn2cnc([N+](=O)[O-])n2)sc2c1CCCC2,5,0.7,0.4,55*,-31,9
CCOC(=O)C1CCCN(C(=O)Nc2c(-c3ccccc3)noc2C)C1 (stereo not drawn),0,·,·,·,-8,·
O=C(CCCN1C(=O)c2cccc3cccc(c23)C1=O)Nc1ccon1,-7,1,1,6,-31,-4
Cc1cc(-c2c(C)[nH]n(-c3ccccc3)c2=O)n[nH]1,4,1,0.9,1,-11,-5
CCNC(=S)N(Cc1cc2cc(C)ccc2[nH]c1=O)C1CCCC1,·,1,0.9,36,10,-16
O=C(CSc1ncn[nH]1)Nc1nc(-c2ccccc2)cs1,0,1.1,1.1,93*,-86,18
Cc1ccn2cc(CSc3ccccc3)nc2c1,-5,1,0.9,71*,22,60*
O=c1c2ccccc2cnn1-c1nc2ccccc2[nH]1,13,1.1,1.1,-4,-204,86*
O=C1c2ccccc2C2=Nc3ccccc3SC(c3cccc(F)c3)C12 (stereo not drawn),10,0.8,0.7,89*,-26,84*
O=[N+]([O-])c1ccc(NC(=S)NCCc2ccccc2)cc1,4,1.1,1,74*,11,81*
Cc1ccc2nc(N(CCN(C)C)C(=O)/C=C/c3cccs3)sc2c1,0,1.2,1.1,83*,-1,30
CCc1ccccc1NC(=O)CC1SCCNC1=O (stereo not drawn),1,1,1.1,0,-29,-13
CN(Cc1cnccn1)Cc1cn(Cc2ccccc2)nc1-c1ccc2c(c1)OCO2,·,1,1,5,31,5
COc1ccc(-c2nn(-c3ccccc3)cc2/C=N/Nc2ccc3ccccc3n2)cc1OC,·,0.9,1,51*,-44,42
Cc1onc(-c2ccccc2)c1C(=O)NNC(=S)NC(=O)c1ccc2c(c1)OCO2,0,·,·,·,-36,·
Cc1cccc(-c2cc3nc(-c4ccccc4)cc(N4CCC5(CC4)OCCO5)n3n2)c1,-15,0.8,0.8,47,-146,35

# From PubChem
